mIAP block – blocks mouse intestinal alkaline phosphatase. purified mouse IAP, CDP-Star luminescence, 30 min. inhibition, % at 10 µM. 330,000 tested, 0.2% active;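 active = inhibition of at least 40% at 10 µM in the primary screen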
bIAP act – increases bovine intestinal alkaline phosphatase activity; AID 1016; 200,000 tested, 0.17% active; activation factor at 20 µM; purified bovine IAP, CDP-star luminescence, 30 min; active compounds read high; fold of DMSO-control signal, blank-subtracted;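 active = activation factor of 2 or more at 20 µM, a signal rise over negative controls twice the positive control's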
hIAP block – human IAP inhibition. inhibition, % at 10 µM. purified IAP, CDP-Star luminescence, 30 min. P09923. AID 2544. 330,000 tested, 0.12% active;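 active = inhibition reaching a set limit with compound at 10 µM in the primary screen, cut at about 35% in these data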
hIAP activ – increases human intestinal alkaline phosphatase activity; P09923; purified human IAP, CDP-Star luminescence, 30 min; active compounds read high; 1 = vehicle-only enzyme, 0 = enzyme-free background; activation factor at 10 µM; 330,000 tested, 0.16% active;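 active = activation factor of the enzyme at least 2-fold when tested at 20 µM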
mIAP activ – increases mouse intestinal alkaline phosphatase activity; muIAP, CDP-Star luminescence, 30 min; active compounds read high; 1 = vehicle-only enzyme signal, 0 = enzyme-free wells; activation factor at 10 µM; 330,000 tested, 0.24% active; AID 2805;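 active = activation factor of at least 2 at 20 µM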
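Assay system: mouse IAP enzyme; Reagent: CDP-Star chemiluminescent phosphatase substrate; Compound: DMSO-dissolved test compounds; Incubation: 30 min, room temperature; Technique: luminescence from enzymatic CDP-Star hydrolysis; Controls: DMSO-only wells and no-enzyme negative control.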
bIAP inhibitor – blocks bovine intestinal alkaline phosphatase activity; purified bovine IAP, CDP-star luminescence, 30 min; inhibition, % at 20 µM; 190,000 tested, under 10 active; AID 1019;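 active = over 50% inhibition of intestinal alkaline phosphatase at 20 µM in the single-dose screen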
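Assay system: bovine IAP enzyme; medium: DEA buffer 100 mM, pH 9.8, with MgCl2 1.0 mM, ZnCl2 0.02 mM; doses: 20 µM single dose; incubation: enzyme reaction for 30 min at room temperature; detection: CDP-star luminescence signal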
mIAP inh confirm – mouse IAP inhibition confirmation; inhibition, % at 10 µM; 11,000 tested, 4.7% active; AID 434971; purified mouse IAP, CDP-Star luminescence, 30 min; shares compounds with mIAP block;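 active = inhibition of at least 40% at 10 µM in either of the two replicates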
A number is an active result; 0 = inactive; - = no result shown. An excerpt weighted towards active compounds, which were near 0.79% of everything screened.

SMILES | mIAP block | bIAP act | hIAP block | hIAP activ | mIAP activ | bIAP inhibitor | mIAP inh confirm
Cc1cc(C)cc(NC(=O)NCC2CCN(Cc3cc(C)ccc3C)CC2)c1 | 0 | - | 0 | 0 | 3.6 | - | 0
Cc1ccccc1NC(=S)NC(NC(=O)c1ccccc1C)C(Cl)(Cl)Cl (stereo unspecified) | 0 | 0 | 0 | 0 | 2.05 | 0 | 0
Cc1ccc(NC(=O)/C(C#N)=C(\N)C(Cl)(Cl)Cl)nc1 | 0 | 0 | 0 | 0 | 0 | 0 | -
NS(=O)(=O)c1ccc2c(c1)oc(=O)c1cc(S(N)(=O)=O)ccc12 | 48 | 0 | 0 | 0 | 0 | 0 | 57
N#Cc1c(SCC(=O)Nc2nccs2)sc2c(O)cc(=O)[nH]c12 | 48 | - | 0 | 0 | 0 | - | 63
Cc1cccc(CN2CCC(C(=O)Nc3cccc(-c4cccc(F)c4)c3)CC2)n1 | 0 | - | 0 | 0 | 0 | - | -
CCN1C(=O)/C(=c2\o/c(=C3\C=Cc4ccccc4N3CC)c(=O)n2CC)SC1=S | - | 0 | - | - | - | 0 | -
O=S(=O)(O)c1cc(O)ccc1O | 0 | - | 0 | 0 | 0 | - | -
COc1cccc(-c2csc(NC(=O)Nc3ccccc3)n2)c1 | 0 | - | 0 | 0 | 3.21 | - | 0
O=C(Nc1cccc(Cl)c1)C1CCCCC1 | 0 | - | 0 | 0 | 0 | - | -

Screens: PubChem, Sanford-Burnham Center for Chemical Genomics
